From ChEMBL document CHEMBL4043143, “2-N-Arylthiazole inhibitors of Mycobacterium tuberculosis” (Bioorg Med Chem Lett, 2017)
Values after ≈ are worked out from the molar mass of the structure shown. Active and inactive are the calls of the source. No cut-off for these calls is given here.

Columns and labels:
[1] = tested on: Mycobacterium tuberculosis; assay: Antitubercular activity against Mycobacterium tuberculosis H37Ra infected in THP-1 macrophages measured after 5 days post infection by luciferase reporter gene assay; format: functional; conditions: THP-1, 120 h
Procedure, shortened: (§1)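 Firefly luciferase reporter Mtb infected THP-1 cells. Bacterial growth was read by luminescence five days post-infection, and the value was reported as the 50% inhibitory concentration. The assay medium used glucose and glycerol as the carbon source.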

[2] = Clearance in mouse at 1 mg/kg, iv; format: ADME, organism-based; conditions: in vivo
Procedure, shortened: (§2)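 Mouse pharmacokinetics after 3 mg/kg oral or 1 mg/kg intravenous dosing. Clearance is in mL/min/kg. AUC is in μg*h/mL, with oral exposure normalised to the actual dose.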

[3] = Half life in mouse at 3 mg/kg, po or 1 mg/kg, iv; format: ADME, organism-based; conditions: in vivo; procedure, shortened: as §2
Mus musculus = assay: Dose normalized AUC in mouse at 3 mg/kg, po or 1 mg/kg, iv; format: ADME, organism-based; conditions: in vivo; procedure, shortened: as §2
[4] = tested on: Mycobacterium tuberculosis; assay: Antitubercular activity against Mycobacterium tuberculosis Erdman BSL3 infected in BALB/c mouse assessed as reduction in colony forming units in lung homogenates at 100 mg/kg administered daily via oral gavage for 5 days per week for 4 weeks; format: functional, organism-based; conditions: Mycobacterium tuberculosis str. Erdman = ATCC 35801
Procedure, shortened: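 BALB/c mice were infected intranasally with 10^6 cfu of the Erdman isolate, six mice per group. Dosing was 100 mg/kg daily, 5 days/week, for four weeks. Lung homogenates were plated for cfu. An early-control group was killed at the start of therapy to set the infection load, and a late-control group marked the endpoint and confirmed virulence. Rifampin at 10 mg/kg was the positive control.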

[5] = tested on: Mycobacterium tuberculosis; assay: Antitubercular activity against Mycobacterium tuberculosis H37Ra BSL2 infected in THP-1 macrophages after 5 days post infection by luciferase reporter gene assay; format: functional; conditions: H37Ra BSL2, THP-1, 120 h; procedure, shortened: as §1
[6] = tested on: Mycobacterium tuberculosis; assay: Antitubercular activity against Mycobacterium tuberculosis H37Ra BSL2 cultured in broth; format: functional
Procedure, shortened: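 BSL2 H37Ra broth assay. MIC was taken as the concentration (μM) giving 70% growth inhibition versus control wells.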

[7] = tested on: Mycobacterium tuberculosis; assay: Antitubercular activity against Mycobacterium tuberculosis H37Rv BSL3 infected in THP-1 macrophages using middlebrook 7H9 broth media after 5 days post infection by luciferase reporter gene assay; format: functional; conditions: H37Rv BSL3, THP-1, 120 h
[8] = tested on: Mycobacterium tuberculosis; assay: Antitubercular activity against Mycobacterium tuberculosis Erdman BSL3 infected in THP-1 macrophages using middlebrook 7H9 broth media after 5 days post infection by luciferase reporter gene assay; format: functional, Mycobacterium tuberculosis str. Erdman = ATCC 35801; conditions: BSL3, 120 h
[9] = tested on: Mycobacterium tuberculosis; assay: Antitubercular activity against Mycobacterium tuberculosis H37Rv BSL3 infected in THP-1 macrophages using middlebrook 7H12 broth media after 5 days post infection by luciferase reporter gene assay; format: functional; conditions: H37Rv BSL3, THP-1, 120 h
[10] = tested on: Mycobacterium tuberculosis; assay: Antitubercular activity against Mycobacterium tuberculosis H37Rv BSL3 infected in THP-1 macrophages under anaerobic condition after 5 days post infection by luciferase reporter gene assay; format: functional; conditions: H37Rv BSL3, THP-1, 120 h
[11] = tested on: Mycobacterium tuberculosis; assay: Antitubercular activity against Mycobacterium tuberculosis Erdman BSL3 infected in THP-1 macrophages using middlebrook 7H12 broth media after 5 days post infection by luciferase reporter gene assay; format: functional, Mycobacterium tuberculosis str. Erdman = ATCC 35801; conditions: BSL3, THP-1, 120 h
[12] = Metabolic stability in rat liver microsomes assessed as compound remaining at 1 uM measured after 30 mins; format: ADME, microsome; conditions: read-out: Stability

| SMILES | IC50 [1] [µM] | clearance [2] [L/h/kg] | half-life [3] [h] | AUC/dose (Mus musculus) [µg·h/mL] | remaining at 0.5 h, 1 µM [12] [%] | also measured |
| --- | --- | --- | --- | --- | --- | --- |
| CCCCc1ccc(Nc2nc(C(C)C(=O)O)cs2)cc1 (stereo not given) | 0.14 | 0.24 | 0.9 | 4.8 |  |  |
| Cc1csc(Nc2ccc(CCN(C)C)cc2)n1 | > 20 |  |  |  |  |  |
| CC(C)(C)c1ccc(Nc2nc(CC(=O)O)cs2)cc1 | 0.07 | 0.24 | 1.1 | 24.1 |  | Activity [4]: inactive; IC50 [5]: 0.07 µM; MIC70 [6]: 0.16 µM (≈ 0.0465 µg/mL); IC50 [7]: 9.4 µM; MIC90 [8]: 6.3 µM (≈ 1.83 µg/mL); IC50 [9]: > 100 µM; IC50 [10]: > 100 µM; IC50 [11]: 63 µM |
| Cc1csc(Nc2ccc(COCC(F)(F)F)cc2)n1 | < 0.04 |  |  |  | 1 |  |
| Cc1csc(Nc2ccc(C(C)(C)O)cc2)n1 | 0.06 |  |  |  | 12 |  |
| CCCOc1ccc(Nc2nc(C)cs2)cc1 | 0.15 |  |  |  | 4 |  |
| CCNCc1ccc(Nc2nc(C)cs2)cc1 | > 20 |  |  |  | 0 |  |
| Cc1csc(Nc2ccc(C(C)C)cc2)n1 | 0.01 |  |  |  | 0 |  |
| CCCCc1ccc(Nc2nc(CC(N)=O)cs2)cc1 | 0.86 |  |  |  |  |  |
| CCCCc1ccc(Nc2nc(CC(=O)O)cs2)cc1 | 0.15 | 0.3 | 3.1 | 4.9 |  | Activity [4]: inactive; IC50 [5]: 0.15 µM; MIC70 [6]: 0.16 µM (≈ 0.0465 µg/mL); MIC90 [8]: 7.8 µM (≈ 2.27 µg/mL); IC50 [9]: 91 µM; IC50 [10]: 17.8 µM; IC50 [11]: 56 µM |
| CCC(O)Cc1ccc(Nc2nc(C)cs2)cc1 (stereo not given) | 0.4 |  |  |  | 1 |  |
| CCC(C)c1ccc(Nc2nc(CC(=O)O)cs2)cc1 (racemic) | 0.07 | 0.18 | 2.8 | 14.4 |  | Activity [4]: inactive; IC50 [5]: 0.07 µM; MIC70 [6]: 0.16 µM (≈ 0.0465 µg/mL); IC50 [7]: 9.4 µM; MIC90 [8]: 6.3 µM (≈ 1.83 µg/mL); IC50 [9]: > 100 µM; IC50 [10]: 96 µM; IC50 [11]: > 100 µM |
| Cc1csc(Nc2ccc(C(C)(C)C)cc2)n1 | < 0.04 |  |  |  | 0 |  |
